RGS4 inh = RGS4 inhibitors, primary screen, cell-based, HEK293 M3R inducible RGS4, calcium flux; Regulator of G-protein signaling 4 (Homo sapiens), P49798; Fluo-4 calcium flux; active compounds read high; triggered by carbachol at its EC20; B-score at 10 µM; hit rate 0.45% among 310,000; AID 463165, 2010;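 active = B-score, a plate-corrected calcium signal, over three deviations above library mean, with baseline fluorescence within five deviations of library mean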;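 also: RGS4 expression induced by doxycycline in cells with stable M3 receptor; B-score is computed from the integrated fluorescence ratio over baseline after carbachol; higher B-score means a larger calcium signal and so more RGS4 inhibition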
Target sequence (P49798 whole entry, looked up): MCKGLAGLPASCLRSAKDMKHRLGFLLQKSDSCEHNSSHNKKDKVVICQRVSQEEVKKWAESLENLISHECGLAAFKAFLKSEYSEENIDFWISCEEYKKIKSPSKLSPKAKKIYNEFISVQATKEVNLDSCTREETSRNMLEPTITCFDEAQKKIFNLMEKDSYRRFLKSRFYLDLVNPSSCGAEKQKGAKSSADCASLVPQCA
RGS4 pot = RGS4 potentiators or activators, primary screen, cell-based, HEK293 M3R inducible RGS4, calcium flux; carbachol calcium flux Fluo4; active compounds read low; B-score at 10 µM; hit rate 0.92% among 310,000; AID 463111, 2010;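 active = B-score of the integrated calcium signal more than 4 SD below the library mean, with starting fluorescence not abnormally high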;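 also: negative B-score means reduced calcium response which marks RGS4 activation or potentiation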
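Assay system: Inducible-RGS4 HEK293 cells carrying M3 receptor | Schedule: Compound preincubation 20 min at room temperature before agonist | Signal: Kinetic calcium fluorescence imaging with Fluo4-AM dye, 2 µM | Read-out basis: B score from integrated fluorescence ratio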
MrgX1 allo act = positive allosteric modulators of MrgX1, primary screen, HEK293 cells, Fluo-4 calcium flux; Mas-related G-protein coupled receptor member X1 (Homo sapiens), Q96LB2; FDSS; active compounds read high; B-score at 10 µM; hit rate 0.63% among 310,000; AID 588675, 2011;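 active = plate-corrected calcium response at least 3 library SD above typical, normal starting fluorescence, not activating the receptor alone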;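 also: compound read alongside a low EC10 to EC30 dose of BAM8-22 agonist; peak minus trough fluorescence over baseline measured at the second addition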
Target sequence (Q96LB2 whole entry, looked up): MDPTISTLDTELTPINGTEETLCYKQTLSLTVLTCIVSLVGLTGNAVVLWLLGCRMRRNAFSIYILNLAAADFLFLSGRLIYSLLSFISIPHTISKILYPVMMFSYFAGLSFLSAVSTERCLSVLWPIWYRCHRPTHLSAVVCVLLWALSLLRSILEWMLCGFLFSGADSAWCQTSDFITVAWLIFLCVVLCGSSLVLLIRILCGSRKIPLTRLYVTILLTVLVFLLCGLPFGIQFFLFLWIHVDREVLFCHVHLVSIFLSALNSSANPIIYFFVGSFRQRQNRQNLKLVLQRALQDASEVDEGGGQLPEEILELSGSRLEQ
MrgX1 ag = agonists of human MrgX1 receptor, primary screen, HEK293 cells, Fluo-4 calcium flux. B-score at 10 µM. Mas-related G-protein coupled receptor member X1 (Homo sapiens), Q96LB2. hit rate 0.44% among 310,000. Fluo-4 calcium fluorescence, agonist mode; active compounds read high;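 active = calcium response B-score plate-corrected fluorescence ratio at least 3 library SD, with starting fluorescence B-score inside 5 SD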
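Test system: HEK293 cells stably expressing human MrgX1 receptor; amount: 15,000 cells per well; doses: compound delivered in addition one of three; times: overnight plating before 1 h dye loading; detection: Fluo-4 NW calcium-flux fluorescence, kinetic read; read-out basis: B-scored fluorescence response ratio; controls: positive and negative controls per plate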
MrgX1 antag = antagonists of human MrgX1 receptor, primary screen, HEK293 cells, Fluo-4 calcium flux; B-score at 10 µM; hit rate 1.3% among 310,000; Mas-related G-protein coupled receptor member X1 (Homo sapiens), Q96LB2; BAM8-22 antagonism; active compounds read low; AID 588676, 2011;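 active = calcium-response B-score plate-corrected more than 3 library SD below zero, starting fluorescence within 5 deviations, no agonist response on first addition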;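 also: peak minus trough fluorescence over baseline after final BAM8-22 challenge near maximal dose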
The depositor's hits bear a star. The list is not random: actives were taken first. Their share in the collection is about 3.5%.

For O=C1/C(=C/c2ccccn2)COc2ccccc21 the results were RGS4 inh inactive, RGS4 pot inactive, MrgX1 allo act 6.67*, MrgX1 ag inactive and MrgX1 antag inactive.
Screening c1ccc(COc2ccc(OCCCCN3CCCCC3)cc2)cc1 returned RGS4 inh inactive, RGS4 pot -10.3*, MrgX1 allo act inactive, MrgX1 ag inactive and MrgX1 antag inactive.
`COc1ccc(Cl)cc1NC(=O)CN(C)C(=O)Cc1ccc2c(c1)CCC2` gave RGS4 inh inactive, RGS4 pot inactive, MrgX1 allo act inactive, MrgX1 ag inactive and MrgX1 antag inactive.
O=C(NC1CCCCCC1)c1ccc(Cl)c(S(=O)(=O)N2CCOCC2)c1 was read as RGS4 inh inactive, RGS4 pot inactive, MrgX1 allo act inactive, MrgX1 ag inactive and MrgX1 antag inactive.
Screening CCN(CC)S(=O)(=O)c1cccc(NC(=O)CC2CCCC2)c1 returned RGS4 inh inactive, RGS4 pot inactive, MrgX1 allo act inactive, MrgX1 ag inactive and MrgX1 antag inactive.
`Cc1c(N=C2N=C(NC(=O)c3cccs3)c3ccccc32)c(=O)n(-c2ccccc2)n1C` gave RGS4 inh inactive, RGS4 pot inactive, MrgX1 allo act inactive, MrgX1 ag 33* and MrgX1 antag inactive.
For O=S1(=O)c2ccccc2N=NN1Cc1ccc(Cl)c(Cl)c1 the results were RGS4 inh inactive, RGS4 pot inactive, MrgX1 allo act inactive, MrgX1 ag 28.8* and MrgX1 antag inactive.
`CCOC(=O)c1cnc2ccc(C(=O)OC)cc2c1NCCc1ccc(OC)c(OC)c1` gave RGS4 inh inactive, RGS4 pot inactive, MrgX1 allo act inactive, MrgX1 ag inactive and MrgX1 antag -6.43*.
CCOc1ccc(CN2CCCC(CO)(Cc3ccccc3F)C2)cc1 (configuration not stated) was read as RGS4 inh inactive, RGS4 pot inactive, MrgX1 allo act inactive, MrgX1 ag 64* and MrgX1 antag inactive.
Screening CCCCNC(=O)COC(=O)CCC(=O)c1ccc(F)cc1 returned RGS4 inh inactive, RGS4 pot inactive, MrgX1 allo act inactive, MrgX1 ag inactive and MrgX1 antag -6.06*.
For CC(=O)c1cn(-c2ccc(Cl)cc2)c(=O)n(Cc2ccc(F)cc2)c1=O the results were RGS4 inh inactive, RGS4 pot inactive, MrgX1 allo act inactive, MrgX1 ag inactive and MrgX1 antag -7.94*.
`Cc1ccc(NS(=O)(=O)N(C)C)cc1` gave RGS4 inh inactive, RGS4 pot inactive, MrgX1 allo act inactive, MrgX1 ag inactive and MrgX1 antag inactive.
Nc1c(C(=O)N/N=C/c2ccc([N+](=O)[O-])cc2)sc2nnc(-c3ccccc3)c(-c3ccccc3)c12 was read as RGS4 inh inactive, RGS4 pot inactive, MrgX1 allo act inactive, MrgX1 ag inactive and MrgX1 antag inactive.
`COc1ccc(OC)c2sc(NC(=O)CCS(=O)(=O)c3ccccc3)nc12` gave RGS4 inh inactive, RGS4 pot inactive, MrgX1 allo act inactive, MrgX1 ag inactive and MrgX1 antag inactive.
CCCCn1c(NC(=O)c2ccccc2Cl)c(C#N)c2nc3ccccc3nc21 was read as RGS4 inh inactive, RGS4 pot inactive, MrgX1 allo act inactive, MrgX1 ag 26.5* and MrgX1 antag inactive.
For Nc1ccccc1Nc1c(F)c(F)nc(F)c1Cl the results were RGS4 inh inactive, RGS4 pot inactive, MrgX1 allo act inactive, MrgX1 ag inactive and MrgX1 antag inactive.
For OC(CCN1CCC2(CC1)OCCO2)C(F)(F)F (configuration not stated) the results were RGS4 inh inactive, RGS4 pot inactive, MrgX1 allo act inactive, MrgX1 ag inactive and MrgX1 antag inactive.
For CC(C)COc1ccc(C(=O)N/C(=C/c2cccc([N+](=O)[O-])c2)C(=O)O)cc1 the results were RGS4 inh inactive, RGS4 pot inactive, MrgX1 allo act inactive, MrgX1 ag inactive and MrgX1 antag inactive.
Cc1cnc(C(=O)OCC(=O)c2ccc(F)c(F)c2)cn1 was read as RGS4 inh inactive, RGS4 pot inactive, MrgX1 allo act inactive, MrgX1 ag inactive and MrgX1 antag inactive.
Cc1cc(C(=O)COC(=O)c2ccccc2Br)c(C)n1CC1CCCO1 (configuration not stated) was read as RGS4 inh inactive, RGS4 pot inactive, MrgX1 allo act inactive, MrgX1 ag inactive and MrgX1 antag inactive.
COc1ccc(-c2nc3ccccn3c2NC2CCCCC2)cc1SC1CCCCC1 was read as RGS4 inh inactive, RGS4 pot -7.87*, MrgX1 allo act inactive, MrgX1 ag inactive and MrgX1 antag inactive.
CC12CC(O)C3c4ccc(O)cc4CCC3C1CC/C2=N\O (configuration not stated) was read as RGS4 inh inactive, RGS4 pot inactive, MrgX1 allo act inactive, MrgX1 ag inactive and MrgX1 antag inactive.
COC(=O)CCCC1=CC2=C(c3ccccc3)C(=O)C(C)(OC(=O)C3CCCC3)C(=O)C2=CN1C1CCCCC1 (configuration not stated) was read as RGS4 inh inactive, RGS4 pot inactive, MrgX1 allo act inactive, MrgX1 ag inactive and MrgX1 antag inactive.
For Nc1cccc2c1C(=O)N(c1ccccc1)C2=O the results were RGS4 inh inactive, RGS4 pot inactive, MrgX1 allo act inactive, MrgX1 ag inactive and MrgX1 antag inactive.
Screening CCOC(=O)c1sc(NC(=O)c2cccs2)cc1C returned RGS4 inh inactive, RGS4 pot inactive, MrgX1 allo act inactive, MrgX1 ag inactive and MrgX1 antag inactive.
Screening Cc1sc2ncnc(NCC(c3ccccc3)N(C)C)c2c1C (configuration not stated) returned RGS4 inh inactive, RGS4 pot -7.49*, MrgX1 allo act inactive, MrgX1 ag inactive and MrgX1 antag inactive.
CC(=O)/C(=N\Nc1ccccc1)Sc1cccc2cccnc12 was read as RGS4 inh inactive, RGS4 pot inactive, MrgX1 allo act inactive, MrgX1 ag inactive and MrgX1 antag -4.74*.
Screening C=CCn1c(C)cc(C(=O)CN2NS(=O)(=O)c3ccccc3C2=O)c1C returned RGS4 inh inactive, RGS4 pot inactive, MrgX1 allo act 7.11*, MrgX1 ag inactive and MrgX1 antag inactive.

Bioassay records: PubChem BioAssay, Johns Hopkins Ion Channel Center
